# Screens as filed in PubChem.
# In the library only some 2.4% were active in any assay of this set; here they are far more common.
# MEX-5 binding: C. elegans MEX-5 TCR-2 RNA binding activity; Q9XUB2; activity score (negative = inhibition of binding), % at 10 µM; hit rate 0.38% among 300,000; MEX-5/FITC-TCR2 RNA binding, fluorescence polarization; stronger effect = lower value;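 active = inhibition past about -25% in most replicates, and total fluorescence under double the plate's negative control median, limit read from the data; inconclusive = replicates evenly split on the limit, or fluorescence at least double controls; inactive = too little inhibition in most replicates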;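 also: 0% = DMSO and -100% = 5 µM competing unlabeled TCR2 RNA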
# Runt-SMMHC FRET: inhibitors of human RUNX1 Runt domain binding to CBFb-SMMHC | hit rate 0.74% among 220,000 | inhibition, % at 20 µM | Q01196+Q13951 | Cerulean-Runt/Venus-CBFb-SMMHC FRET ratio 530/480, 1 h;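 active = mean inhibition across duplicate retests at 20 µM reaching about 50%, limit read from the data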;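 also: 0% = DMSO wells and 100% = wells with excess untagged CBFb-SMMHC; inhibitors lower the FRET ratio by blocking Runt binding to CBFb-SMMHC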
# EBV gp42 inh: inhibitors of Epstein-Barr virus glycoprotein 42 | Fluorescence polarization binding assay, mP read-out | inhibition, % (tested at 21.74 µM) | hit rate 0.42% among 220,000; in the data active = inhibition above about 50%
# LANA-H2B inh: blocks KSHV LANA binding to histone H2A/H2B; inhibition, % (test concentration not listed); AID 2629; hit rate 0.6% among 320,000; Q9QR71; cell-free LANA-H2A/H2B peptide, fluorescence polarization; in the data active = inhibition mostly above about 10%, no sharp cut-off; inactive = mostly below about 6.7%
# RanGTP-Imp inh: disruptors of Ran-importin-beta complex formation – biochemical, FRET, CFP-Ran, YFP-importin-beta, homogeneous, primary screen. AID 2216. inhibition, % (no concentration beside the values). cell-free CFP-Ran/YFP-importin-beta FRET ratio. hit rate 1.1% among 300,000;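 active = more than half of the replicate wells show a fall in the fluorescence ratio signal beyond about 16%, limit read from the data, passing the limit was not always enough; inconclusive = exactly half of the replicate wells pass the set limit; inactive = fewer than half of replicates pass the limit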;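 also: 0% = DMSO wells and 100% = Ran loaded with GDP instead of GTP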
# Runt-CBFb FRET: blocks binding of human RUNX1 Runt domain to CBFb; inhibition, % at 20 µM; Q01196+Q13951; hit rate 0.46% among 220,000; Cerulean-Runt/Venus-CBFb FRET ratio 530/480, 1 h;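 active = inhibition over about 50% at 20 µM in the single-dose screen, limit read from the data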;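 also: 0% = DMSO wells and 100% = excess unlabeled CBFb competitor control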
#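 Assay system: Cerulean-Runt domain / Medium: Tris 50 mM pH 7.5, KCl, K2SO4, 0.01% BSA / Timing: protein complex preformed 1 h, compound exposure 1 h, room temperature, dark / Measured by: FRET, excitation 422 nm, emission at 530 and 480 nm / Evaluation: loss of energy transfer signal / Control set: 5 µM unlabeled CBFb as full-inhibition high control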
# * = called active by the depositor; ? = inconclusive; . = not tested or not shown; + = active, no number.
SMILES,MEX-5 binding,Runt-SMMHC FRET,EBV gp42 inh,LANA-H2B inh,RanGTP-Imp inh,Runt-CBFb FRET
O=C(N/N=C1\C(=O)c2cccc3cccc1c23)c1ccc(O)cc1,0,-2,8,+,4,-2
COc1ccc(-n2cccc2/C=C2\C(=N)N3N=C(c4ccco4)SC3=NC2=O)cc1,1,-46,76*,7,-4,-10
N#C/C(=N\Nc1ccc(Cl)cc1)C(=O)c1ccsc1,-38*,-5,-4,1,0,-4
O=C(O)C(=O)/C(=C\c1ccccc1)c1ccc2ccccc2n1,-6,52*,-38,-2,31*,7
CC1C2=C(CC(C)(C)CC2=O)NC2=C1C(=O)CC(C)(C)C2,-1,86*,-12,1,136*,21
CCN1CCN(c2cc(-c3ccccc3)nc3cc(-c4cccc(F)c4)nn23)CC1,3,33,9,0,17*,2
C[C@]12CC[C@@H]3c4ccc(O)cc4CC[C@H]3[C@@H]1CC[C@@H]2O,0,0,-7,-1,0,-3
C(=C/c1nccc2c1[nH]c1ccccc12)/c1ccc2c(c1)OCO2,-4,53*,-1,-32,120*,26
O=C(CN1C(=O)NC2(CCCC2)C1=O)Nc1ccccc1F,0,-1,-22,27*,-1,1
CC(=O)N1CCN(c2ccc(NC(=O)c3ccc(C)c([N+](=O)[O-])c3)cc2)CC1,1,.,.,1,?,.
COC(=O)c1nc(N)sc1C(C)C,-4,-1,10,-2,4,0
Cc1nc(C(=O)Nc2ccccc2Cl)cc2c1[nH]c1ccccc12,-3,7,-4,8.3*,2,1
CCCCn1c2nc3ccccc3nc2c2c(=O)n(CCC)cnc21,5,22,-11,-3,-4,0
CCCOc1ccc(/C=c2\sc3nc(-c4ccco4)nn3c2=O)cc1OCC,-67*,-85,36,5,-2,15
O=C(O)CCn1c2ccccc2c2nc3ccccc3nc21,-1,.,.,-7,-1,.
CC(C)c1ccc(/C=C/C(=O)n2nnc3ccccc32)cc1,1,-2,85*,-5,-1,-2
Cc1ccc(/C=N\NC(=O)COc2ccc(C)cc2[N+](=O)[O-])cc1,2,-2,-16,-3,4,-2
O=C(Nc1ccc(S(=O)(=O)N2C[C@@H]3C[C@@H](C2)c2cccc(=O)n2C3)cc1)c1ccc(F)cc1,.,.,.,-6,.,.
CCNC(=O)C1=C(O)c2sccc2N(C)S1(=O)=O,2,65*,-7,-2,76*,45
O=C(COC(=O)c1cc(S(=O)(=O)N2CCOCC2)ccc1F)NCc1ccco1,1,.,.,-2,-2,.
Cc1cc(NC(=O)CSc2ccc3nnc(-c4cccs4)n3n2)no1,-1,-5,6,2,1,-1
COc1ccc(/C=C/C(=O)NCc2ccccn2)cc1OC,2,-5,-21,6,1,2
CC1=NNC(=O)C1CCC(=O)N/N=C/c1ccco1 (stereo not drawn),-3,6,-7,0,4,1
CC(=O)c1cnc(-c2ccccn2)s1,1,-4,-36,18*,-3,19
CC(C)NS(=O)(=O)c1ccc(CCC(=O)NCc2ccc3c(c2)OCO3)cc1,1,4,-12,-5,-3,2
SMILES,MEX-5 binding,Runt-SMMHC FRET,EBV gp42 inh,LANA-H2B inh,RanGTP-Imp inh,Runt-CBFb FRET
CCSc1sccc1C1C(C#N)=C(N)N(c2cccnc2)C2=C1C(=O)CCC2 (stereo not drawn),-1,66*,2,-2,?,45
CC(O)Cn1nc([N+](=O)[O-])nc1N (stereo not drawn),3,0,-15,-9,3,-3
CCN(CC)c1ccc(N=Nc2nn(C)c(C)c2[N+](=O)[O-])cc1,0,5,-16,0,1,-4
Cc1cccn2c(=O)c(/C=C(\C#N)C(=O)NCc3ccccc3)c(N3CCC(C(N)=O)CC3)nc12,-7,89*,0,-10,3,148*
Cc1ccccc1C(=O)Nc1ccc2c(C#N)c3nc4ccccc4nc3n2c1,2,-33,112*,28*,.,-29
O=c1cc(CN2CCN(Cc3ccccc3)CC2)c2cc3c(cc2o1)CCC3,1,81*,1,0,-1,2
CN(CCNC(=O)c1ccc(CS(=O)(=O)c2ccc(Br)cc2)o1)CCc1ccccc1,0,.,.,19*,-2,.
COc1cccc(-c2coc3c(C)c4oc(=O)c(CCC(=O)O)c(C)c4cc23)c1,-13,.,.,-3,-1,.
COc1ccc(C(=O)C2CCN(CC(=O)Nc3ccc(OC)cc3OC)CC2)cc1,2,.,.,19*,9,.
Cc1ccc(/C(=N/Nc2nc3ccccc3s2)C2=C(O)c3ccccc3C2=O)cc1,-4,-6,-12,-2,1,-3
CCN(Cc1ccccc1)c1ccc(/C=N/NC(=S)NC(C)C)cc1,3,34,-15,-1,-2,19
COc1nc(N)c(S(=O)(=O)c2ccccc2)cc1C#N,-4,99*,-45,-4,12,40
CS(=O)(=O)c1ccc(Cl)c(NC(=O)CSc2n[nH]c(-c3cccs3)n2)c1,.,.,.,3,.,.
CCN1C(=O)c2cccc3c(S(=O)(=O)Nc4c(C)n(C)n(-c5ccccc5)c4=O)ccc1c23,-2,-1,-6,0,4,-1
N#CC(C(=O)NC1CCCCC1)c1nc2ccccc2nc1N1CCN(c2ccc(F)cc2)CC1 (stereo not drawn),-76*,-25,14,.,0,3
CN(C(=O)COc1ccc(Oc2ccccc2)cc1)C1CCS(=O)(=O)C1 (stereo not drawn),2,.,.,-3,4,.
COc1cccc(NC(=O)CN(C)C(=O)c2cc(-c3ccc(C)o3)nc3ccccc23)c1,.,.,.,60*,.,.
CC(C)CNC(=O)c1ccccc1NC(=O)Nc1ccccc1,-1,1,12,-1,-2,-2
C=COCCNC(=O)C(=O)NC(C)C,-3,0,-11,17*,5,-1
Cc1cc(C)c2nc(NCCCNC(=S)NCCCN(C)C)c(C#N)cc2c1,0,89*,-2,-6,-3,81*
c1ccc2[nH]c(CSc3nnc(-c4ccncc4)o3)nc2c1,-2,-3,4,-5,6,-1
O=C(NC1CCCCC1)NC1(C(=O)N2CCN3CCCC3C2)CCCCC1 (stereo not drawn),1,0,-14,29*,-2,-1
NC(=O)c1ccc(NC(=O)COC(=O)c2c3c(nc4ccccc24)/C(=C\c2cccs2)CCC3)cc1,-6,-16,-32,-2,16*,-21
Cc1ccc2c(c1)C1C=CCC1C(C(=O)O)N2 (stereo not drawn),-1,10,79*,.,2,2
Cc1cc([N+](=O)[O-])nn1CC(=O)NCc1ccc(Cl)cc1,-3,.,.,2,0,.
